Reference: ChEMBL document CHEMBL1146626, “The stability of pseudopeptides bearing sulfoximines as chiral backbone modifying element towards proteinase K” (Bioorg Med Chem Lett, 2003)
Residues, ends and D or L forms follow the SMILES beside them.

Key:
[1] = Relativity constant at a substrate concentration of 304 uM
[2] = system: Proteinase K (Tritirachium album); assay: Amount of proteinase K required to release folin positive amino acids at a substrate concentration of 304 uM
[3] = Rate constant for the compound at a substrate concentration of 304 uM was determined; format: ADME
In short: (§1)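 Substrate incubated at 37 °C with Proteinase K in 30 mM Tris–HCl, 1 mM CaCl2, pH 8.0. Aliquots were taken at several times, snap-frozen in liquid nitrogen and held at -20 °C. Thawed samples went straight onto C-18 RP-HPLC, eluted with water then a gradient to 70% CH3CN. Substrate and cleavage products were tracked by UV at 210 nm against retention times.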

[4] = Half-life period at a substrate concentration of 304 uM was determined; format: ADME
In short: as §1

[5] = Relativity constant at a substrate concentration of 304 uM; format: ADME
In short: as §1

[6] = Rate constant for the compound at a substrate concentration of 262 uM was determined; No cleavage; format: ADME
In short: as §1

[7] = Rate constant for the compound at a substrate concentration of 218 uM was determined; format: ADME
In short: as §1

[8] = Half-life period at a substrate concentration of 218 uM was determined; format: ADME
In short: as §1

[9] = Relativity constant at a substrate concentration of 218 uM; format: ADME
In short: as §1

Row | Krel [1] | Activity [2] | K obs [3] | half-life at 304 µM [4] | Krel [5] | K obs [6] | K obs [7] | half-life at 218 µM [8] | Krel [9] | SMILES
1 | 1 | 3 mAU ml-1 | 3.75 h⁻¹ | 11.1 min | – | – | – | – | – | N[C@@H](Cc1ccccc1)C(=O)N=[S+]([O-])(CC(=O)N[C@@H](Cc1ccccc1)C(=O)O)c1ccccc1 (some centres undefined)
2 | – | 30 mAU ml-1 | 2.72 h⁻¹ | 15.3 min | 0.73 | – | – | – | – | N[C@H](Cc1ccccc1)C(=O)N=[S+]([O-])(CC(=O)N[C@H](Cc1ccccc1)C(=O)O)c1ccccc1 (some centres undefined)
3 | – | 300 mAU ml-1 | – | – | – | No cleavage | – | – | – | N=[S+]([O-])(CC(=O)N[C@@H](Cc1ccccc1)C(=O)O)c1ccccc1 (some centres undefined)
4 | – | 1.5 mAU ml-1 | – | – | – | – | 1.11 h⁻¹ | 37.5 min | 0.59 | N[C@@H](Cc1ccccc1)C(=O)N[C@@H](Cc1ccccc1)C(=O)N[C@@H](Cc1ccccc1)C(=O)O (H-Phe-Phe-Phe-OH)
